Data published in ChEMBL document CHEMBL1129336, “Ryanodine action at calcium release channels. 2. relation to substituents of the cyclohexane ring” (J Med Chem, 1996).

Test system: not listed separately
Assay: Inhibition of the contraction on electrical stimulation of cardiac muscle using rat right ventricular muscle strips
Assay type: functional, tissue-based
Conditions: Muscle tissue
Outline: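 Contractility test on intact rat ventricular muscle strips. The read-out reflects both tissue penetration and receptor action. Values are means of three to five experiments, expressed as IC50.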

| SMILES | IC50 [nM] |
| --- | --- |
| CC(C)[C@@]1(O)[C@@H](OC(=O)c2cc[nH]c2)[C@@]2(O)[C@]3(C)C[C@@]4(O)O[C@@]5([C@H](O)[C@@H](C)CC[C@]35O)[C@@]2(O)[C@@]41C [RYANODINE] | 34 |

Biological target: T1, Ryanodine receptor 2 (Canis lupus familiaris) (UniProt Q8WN72)
T1 sequence (whole entry): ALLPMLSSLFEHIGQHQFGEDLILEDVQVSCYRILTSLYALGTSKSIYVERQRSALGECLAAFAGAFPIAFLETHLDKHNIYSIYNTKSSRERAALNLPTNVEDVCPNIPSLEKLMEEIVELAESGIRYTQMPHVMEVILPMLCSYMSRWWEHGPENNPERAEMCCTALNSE
Assay: Displacement of [3H]ryanodine binding to ryanodine receptor(ryr) in canine left ventricular membranes
Assay type: cell membranes
Conditions: not given
Outline: (§1)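 Radioligand displacement assays of [3H]ryanodine binding at the ryanodine receptor, one each on rabbit skeletal muscle, mouse brain and canine ventricle preparations. Values are means of three to five experiments, each run in duplicate; standard error is reported as percent of the mean.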

| SMILES | Relative activity |
| --- | --- |
| CC(C)C1(O)C(OC(=O)c2ccc[nH]2)C2(O)C3(C)CC4(O)OC5(CC(O)CCC35O)C2(O)C41C (stereo not given) | 0.42 |
| CONC1C(C)CCC2(O)C3(C)CC4(O)OC12C1(O)C3(O)C(OC(=O)c2ccc[nH]2)C(O)(C(C)C)C41C (stereo not given) | 36 |
| CC1CCC2(O)C3(C)CC4(O)OC2(NC1=O)C1(O)C3(O)C(OC(=O)c2ccc[nH]2)C(O)(C(C)C)C41C (stereo not given) | 7.4 |
| CO/N=C1\C(C)CCC2(O)C3(C)CC4(O)OC12C1(O)C3(O)C(OC(=O)c2ccc[nH]2)C(O)(C(C)C)C41C (stereo not given) | 17 |

Biological target: T2, Ryanodine receptor 2 (Canis lupus familiaris, UniProt Q8WN72)
T2 sequence (Q8WN72 whole entry): T1 sequence (whole entry)
Assay: Binding affinity towards ryanodine receptor in canine ventrical preparation
Conditions: not given
Outline: (§2)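 Ryanodine receptor binding assays on tissue preparations. Values are means of three to five experiments, each run in duplicate. Results are reported as Ki for the cardiac ventricle preparation.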

| SMILES | Ki [nM] |
| --- | --- |
| CC(C)[C@@]1(O)[C@@H](OC(=O)c2ccc[nH]2)[C@@]2(O)[C@@]3(C)C[C@]4(O)O[C@@]5([C@H](O)[C@@H](C)CC[C@]35O)[C@@]2(O)[C@@]14C [RYANODINE] | 1.8 |

Biological target: not listed separately
Assay: Inhibitory activity against ryanodine receptor in rabbit muscle
Assay type: functional, Oryctolagus cuniculus
Conditions: not given
Outline: as §2

| SMILES | IC50 [nM] |
| --- | --- |
| CC(C)[C@@]1(O)[C@@H](OC(=O)c2cc[nH]c2)[C@@]2(O)[C@]3(C)C[C@@]4(O)O[C@@]5([C@H](O)[C@@H](C)CC[C@]35O)[C@@]2(O)[C@@]41C [RYANODINE] | 3.5 |

Test system: not listed separately
Assay: Inhibition of contraction on electrical stimulation of cardiac muscle using rat right ventricular muscle strips
Assay type: functional, Muscle tissue
Conditions: not given
Outline: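 Physiological function test on intact rat ventricular muscle strips, in which the read-out depends on both tissue penetration and receptor potency. Values are expressed as IC50 from three to five experiments; standard error is reported as percent of the mean.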

| SMILES | Relative activity |
| --- | --- |
| CC(C)C1(O)C(OC(=O)c2ccc[nH]2)C2(O)C3(C)CC4(O)OC5(CC(O)CCC35O)C2(O)C41C (stereo not given) | 28 |
| CONC1C(C)CCC2(O)C3(C)CC4(O)OC12C1(O)C3(O)C(OC(=O)c2ccc[nH]2)C(O)(C(C)C)C41C (stereo not given) | 31 |
| CC1=CCC2(O)C3(C)CC4(O)OC2(C1O)C1(O)C3(O)C(OC(=O)c2ccc[nH]2)C(O)(C(C)C)C41C (stereo not given) | 11 |
| CC1CCC2(O)C3(C)CC4(O)OC2(C1O)C1(O)C3(O)C(OC(=O)c2ccc[nH]2)C(O)(C(C)C)C41C (stereo not given) | 34 |
| CC1CCC2(O)C3(C)CC4(O)OC2(NC1=O)C1(O)C3(O)C(OC(=O)c2ccc[nH]2)C(O)(C(C)C)C41C (stereo not given) | 11 |
| CO/N=C1\C(C)CCC2(O)C3(C)CC4(O)OC12C1(O)C3(O)C(OC(=O)c2ccc[nH]2)C(O)(C(C)C)C41C (stereo not given) | 34 |

Biological target: not listed separately
Assay: Inhibitory activity against ryanodine receptor in Mouse brain
Assay type: functional, tissue-based
Conditions: not given

| SMILES | IC50 [nM] |
| --- | --- |
| CC(C)[C@@]1(O)[C@@H](OC(=O)c2cc[nH]c2)[C@@]2(O)[C@]3(C)C[C@@]4(O)O[C@@]5([C@H](O)[C@@H](C)CC[C@]35O)[C@@]2(O)[C@@]41C [RYANODINE] | 3.3 |

Biological target: Ryanodine receptor 2 (Mus musculus) (UniProt E9Q401)
Assay: Displacement of [3H]ryanodine from ryanodine receptor(ryr) of Mouse brain
Conditions: not given

| SMILES | Relative activity |
| --- | --- |
| CC(C)[C@@]1(O)[C@@H](OC(=O)c2cc[nH]c2)[C@@]2(O)[C@]3(C)C[C@@]4(O)O[C@@]5([C@H](O)[C@@H](C)CC[C@]35O)[C@@]2(O)[C@@]41C [RYANODINE] | 100 |

Biological target: Ryanodine receptor 1 (Oryctolagus cuniculus) (UniProt P11716)
Assay: Displacement of [3H]ryanodine from ryanodine receptor(ryr) of rabbit skeletal muscle
Conditions: not given
Outline: as §1

Sequence of Ryanodine receptor 1 (Oryctolagus cuniculus) (P11716 whole entry): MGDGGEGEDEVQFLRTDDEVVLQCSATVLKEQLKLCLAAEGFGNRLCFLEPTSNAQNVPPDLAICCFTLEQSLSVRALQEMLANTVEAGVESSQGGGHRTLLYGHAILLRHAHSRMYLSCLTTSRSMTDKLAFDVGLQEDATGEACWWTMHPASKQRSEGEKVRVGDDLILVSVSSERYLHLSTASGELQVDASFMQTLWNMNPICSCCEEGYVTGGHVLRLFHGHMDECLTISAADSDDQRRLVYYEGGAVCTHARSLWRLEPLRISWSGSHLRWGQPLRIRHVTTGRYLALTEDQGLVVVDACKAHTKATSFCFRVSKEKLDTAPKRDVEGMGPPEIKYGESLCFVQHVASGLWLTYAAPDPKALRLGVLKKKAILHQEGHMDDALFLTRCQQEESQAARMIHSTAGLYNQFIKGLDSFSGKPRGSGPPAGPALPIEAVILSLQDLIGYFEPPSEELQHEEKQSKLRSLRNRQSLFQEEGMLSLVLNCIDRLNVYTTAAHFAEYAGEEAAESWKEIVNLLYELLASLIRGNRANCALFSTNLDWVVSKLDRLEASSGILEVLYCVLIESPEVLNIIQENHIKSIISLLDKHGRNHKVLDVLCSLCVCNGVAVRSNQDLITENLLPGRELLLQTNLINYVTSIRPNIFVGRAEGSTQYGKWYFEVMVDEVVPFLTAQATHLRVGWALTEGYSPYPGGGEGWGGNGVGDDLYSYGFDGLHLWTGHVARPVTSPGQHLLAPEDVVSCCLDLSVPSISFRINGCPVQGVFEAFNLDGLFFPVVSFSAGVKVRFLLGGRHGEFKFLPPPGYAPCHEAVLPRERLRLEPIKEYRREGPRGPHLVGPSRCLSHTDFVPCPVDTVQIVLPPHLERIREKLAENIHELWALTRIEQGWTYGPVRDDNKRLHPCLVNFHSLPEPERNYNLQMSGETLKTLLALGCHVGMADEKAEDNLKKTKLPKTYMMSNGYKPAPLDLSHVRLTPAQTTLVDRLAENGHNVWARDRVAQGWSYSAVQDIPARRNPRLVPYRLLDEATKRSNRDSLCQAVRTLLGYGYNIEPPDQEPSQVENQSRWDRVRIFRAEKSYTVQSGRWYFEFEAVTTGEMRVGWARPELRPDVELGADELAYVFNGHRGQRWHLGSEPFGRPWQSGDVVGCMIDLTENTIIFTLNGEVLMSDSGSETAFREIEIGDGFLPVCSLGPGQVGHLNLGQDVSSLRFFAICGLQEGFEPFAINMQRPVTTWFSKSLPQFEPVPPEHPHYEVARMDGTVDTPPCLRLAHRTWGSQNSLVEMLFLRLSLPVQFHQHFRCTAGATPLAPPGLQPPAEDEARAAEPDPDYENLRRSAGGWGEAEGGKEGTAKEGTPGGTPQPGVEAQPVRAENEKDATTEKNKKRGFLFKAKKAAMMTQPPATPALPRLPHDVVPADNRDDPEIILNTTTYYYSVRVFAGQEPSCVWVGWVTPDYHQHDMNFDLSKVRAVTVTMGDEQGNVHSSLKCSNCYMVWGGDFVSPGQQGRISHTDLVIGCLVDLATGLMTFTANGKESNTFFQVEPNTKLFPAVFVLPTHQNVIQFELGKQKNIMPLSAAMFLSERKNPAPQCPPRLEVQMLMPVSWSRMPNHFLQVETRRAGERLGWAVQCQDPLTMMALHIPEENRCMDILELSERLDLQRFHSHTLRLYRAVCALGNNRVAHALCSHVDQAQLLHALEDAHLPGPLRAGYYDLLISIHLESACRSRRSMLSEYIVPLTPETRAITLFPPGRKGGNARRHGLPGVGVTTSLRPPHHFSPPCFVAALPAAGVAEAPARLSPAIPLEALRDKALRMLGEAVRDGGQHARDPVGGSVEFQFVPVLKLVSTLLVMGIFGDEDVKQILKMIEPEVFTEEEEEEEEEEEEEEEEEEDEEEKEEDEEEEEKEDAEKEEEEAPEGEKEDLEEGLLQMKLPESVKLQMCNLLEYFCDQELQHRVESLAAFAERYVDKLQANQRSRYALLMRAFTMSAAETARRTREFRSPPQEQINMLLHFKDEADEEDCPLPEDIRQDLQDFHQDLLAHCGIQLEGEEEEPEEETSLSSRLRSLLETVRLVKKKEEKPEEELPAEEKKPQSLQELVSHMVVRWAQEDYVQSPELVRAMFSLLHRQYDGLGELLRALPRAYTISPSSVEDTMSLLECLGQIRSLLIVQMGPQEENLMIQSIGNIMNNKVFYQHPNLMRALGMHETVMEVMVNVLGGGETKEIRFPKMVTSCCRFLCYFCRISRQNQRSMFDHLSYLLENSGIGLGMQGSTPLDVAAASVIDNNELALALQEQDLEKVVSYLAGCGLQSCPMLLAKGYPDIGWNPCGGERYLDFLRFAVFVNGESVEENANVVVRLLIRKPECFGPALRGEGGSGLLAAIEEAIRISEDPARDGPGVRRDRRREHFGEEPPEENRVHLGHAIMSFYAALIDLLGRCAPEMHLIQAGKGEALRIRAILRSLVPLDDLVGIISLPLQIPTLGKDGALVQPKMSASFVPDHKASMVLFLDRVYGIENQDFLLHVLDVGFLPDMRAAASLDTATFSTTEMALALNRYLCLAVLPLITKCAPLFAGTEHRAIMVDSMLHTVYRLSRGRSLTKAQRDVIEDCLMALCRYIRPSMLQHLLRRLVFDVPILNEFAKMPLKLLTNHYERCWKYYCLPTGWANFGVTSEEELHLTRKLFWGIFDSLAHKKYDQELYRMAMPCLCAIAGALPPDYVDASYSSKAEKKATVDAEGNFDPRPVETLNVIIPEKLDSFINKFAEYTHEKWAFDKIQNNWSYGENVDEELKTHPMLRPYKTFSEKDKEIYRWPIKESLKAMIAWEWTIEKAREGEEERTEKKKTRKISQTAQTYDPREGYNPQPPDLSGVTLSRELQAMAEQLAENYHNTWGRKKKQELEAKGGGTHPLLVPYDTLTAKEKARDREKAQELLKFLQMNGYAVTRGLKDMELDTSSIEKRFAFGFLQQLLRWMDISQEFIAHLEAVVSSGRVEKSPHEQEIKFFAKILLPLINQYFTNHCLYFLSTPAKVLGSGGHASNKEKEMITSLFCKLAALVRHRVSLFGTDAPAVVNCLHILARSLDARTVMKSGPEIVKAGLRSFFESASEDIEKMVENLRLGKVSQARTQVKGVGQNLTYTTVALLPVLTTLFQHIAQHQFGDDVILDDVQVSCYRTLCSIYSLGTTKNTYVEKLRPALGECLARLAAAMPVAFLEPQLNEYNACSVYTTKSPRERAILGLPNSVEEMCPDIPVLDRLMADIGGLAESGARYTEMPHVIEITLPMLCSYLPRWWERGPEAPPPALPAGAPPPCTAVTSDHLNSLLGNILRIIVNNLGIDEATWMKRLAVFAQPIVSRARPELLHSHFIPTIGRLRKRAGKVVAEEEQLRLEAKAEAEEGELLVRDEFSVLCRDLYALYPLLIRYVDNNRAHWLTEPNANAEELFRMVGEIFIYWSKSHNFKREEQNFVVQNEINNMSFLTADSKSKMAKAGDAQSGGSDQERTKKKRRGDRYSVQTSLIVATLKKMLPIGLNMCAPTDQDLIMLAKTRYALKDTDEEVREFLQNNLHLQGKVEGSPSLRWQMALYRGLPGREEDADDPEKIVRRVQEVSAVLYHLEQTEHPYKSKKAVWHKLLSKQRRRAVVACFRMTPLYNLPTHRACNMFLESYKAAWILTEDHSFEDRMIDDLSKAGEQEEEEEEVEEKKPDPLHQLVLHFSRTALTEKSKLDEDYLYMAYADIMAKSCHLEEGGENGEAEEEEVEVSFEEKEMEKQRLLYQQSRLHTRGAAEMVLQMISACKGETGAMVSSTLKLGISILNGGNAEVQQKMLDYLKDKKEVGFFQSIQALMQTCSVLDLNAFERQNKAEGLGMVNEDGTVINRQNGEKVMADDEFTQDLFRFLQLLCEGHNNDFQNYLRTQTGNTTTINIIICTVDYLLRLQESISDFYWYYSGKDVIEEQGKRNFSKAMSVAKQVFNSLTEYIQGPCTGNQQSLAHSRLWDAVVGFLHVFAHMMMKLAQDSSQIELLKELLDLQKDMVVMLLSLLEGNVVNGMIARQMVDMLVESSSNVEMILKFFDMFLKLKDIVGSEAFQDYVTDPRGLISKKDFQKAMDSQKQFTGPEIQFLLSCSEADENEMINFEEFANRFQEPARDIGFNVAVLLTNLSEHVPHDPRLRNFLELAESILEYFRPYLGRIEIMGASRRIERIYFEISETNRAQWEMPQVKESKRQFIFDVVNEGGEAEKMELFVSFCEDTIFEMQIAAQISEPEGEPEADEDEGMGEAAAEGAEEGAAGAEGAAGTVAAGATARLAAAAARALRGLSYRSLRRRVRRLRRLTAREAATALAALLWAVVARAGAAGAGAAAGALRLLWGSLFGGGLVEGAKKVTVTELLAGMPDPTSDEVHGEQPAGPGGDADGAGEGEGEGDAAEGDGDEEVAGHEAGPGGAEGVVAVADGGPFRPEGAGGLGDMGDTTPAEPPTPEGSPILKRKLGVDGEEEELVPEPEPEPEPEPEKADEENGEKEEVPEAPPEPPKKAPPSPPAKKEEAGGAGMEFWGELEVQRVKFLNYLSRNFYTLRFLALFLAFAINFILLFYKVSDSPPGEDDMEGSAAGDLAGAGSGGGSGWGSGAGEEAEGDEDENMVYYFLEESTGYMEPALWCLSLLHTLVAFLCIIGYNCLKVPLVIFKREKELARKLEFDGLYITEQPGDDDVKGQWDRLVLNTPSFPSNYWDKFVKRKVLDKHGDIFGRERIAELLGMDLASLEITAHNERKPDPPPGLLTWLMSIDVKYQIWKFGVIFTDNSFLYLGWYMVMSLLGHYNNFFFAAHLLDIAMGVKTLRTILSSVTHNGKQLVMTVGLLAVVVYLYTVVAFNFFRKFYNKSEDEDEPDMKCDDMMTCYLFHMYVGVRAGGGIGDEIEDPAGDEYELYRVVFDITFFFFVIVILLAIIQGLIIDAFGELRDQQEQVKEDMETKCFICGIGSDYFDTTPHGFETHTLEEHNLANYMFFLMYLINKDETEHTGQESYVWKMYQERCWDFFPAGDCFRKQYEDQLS

| SMILES | Relative activity |
| --- | --- |
| CC(C)C1(O)C(OC(=O)c2ccc[nH]2)C2(O)C3(C)CC4(O)OC5(CC(O)CCC35O)C2(O)C41C (stereo not given) | 0.2 |
| C=C1CCC2(O)C3(C)CC4(O)OC2(C1OC(=O)c1ccccc1)C1(O)C3(O)C(OC(=O)c2ccc[nH]2)C(O)(C(C)C)C41C (stereo not given) | 3.9 |
| CC(C)[C@@]1(O)[C@@H](OC(=O)c2cc[nH]c2)[C@@]2(O)[C@]3(C)C[C@@]4(O)O[C@@]5([C@H](O)[C@@H](C)CC[C@]35O)[C@@]2(O)[C@@]41C [RYANODINE] | 100 |
| CONC1C(C)CCC2(O)C3(C)CC4(O)OC12C1(O)C3(O)C(OC(=O)c2ccc[nH]2)C(O)(C(C)C)C41C (stereo not given) | 68 |
| CC1=CCC2(O)C3(C)CC4(O)OC2(C1O)C1(O)C3(O)C(OC(=O)c2ccc[nH]2)C(O)(C(C)C)C41C (stereo not given) | 26 |
| CC1CCC2(O)C3(C)CC4(O)OC2(C1N)C1(O)C3(O)C(OC(=O)c2ccc[nH]2)C(O)(C(C)C)C41C (stereo not given) | 68 |
| CC(C)C1(O)C(OC(=O)c2ccc[nH]2)C2(O)C3(C)CC4(O)OC5(CCCCC35O)C2(O)C41C (stereo not given) | 6.5 |
| CC1CCC2(O)C3(C)CC4(O)OC2(C1O)C1(O)C3(O)C(OC(=O)c2ccc[nH]2)C(O)(C(C)C)C41C (stereo not given) | 97 |
| CC1CCC2(O)C3(C)CC4(O)OC2(NC1=O)C1(O)C3(O)C(OC(=O)c2ccc[nH]2)C(O)(C(C)C)C41C (stereo not given) | 42 |
| CO/N=C1\C(C)CCC2(O)C3(C)CC4(O)OC12C1(O)C3(O)C(OC(=O)c2ccc[nH]2)C(O)(C(C)C)C41C (stereo not given) | 13 |
